Results taken from ChEMBL document CHEMBL1150763, “Discovery of imidazo[1,5-c]imidazol-3-ones: weakly basic, orally active factor Xa inhibitors” (J Med Chem, 2008).

Columns and labels:
[1] = molecular target: Coagulation factor X (Homo sapiens, UniProt P00742); assay: Inhibition of human factor 10a
[2] = test system: Plasma; assay: Anticoagulant potency in human plasma assessed as concentration required to double the time to clot formation by PT assay; format: functional
How it was run: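 Human normal plasma mixed with compound dilutions in DMSO (1.5 µL into 48.5 µL), preincubated 4 min at 37 °C, clotting started with thromboplastin and timed on an automatic coagulometer. Prolongation relative to DMSO; concentration doubling clotting time derived by least-squares regression; mean of duplicates.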

[3] = test system: Plasma; assay: Anticoagulant potency in mouse plasma assessed as concentration required to double the time to clot formation by PT assay; format: functional
[4] = test system: Plasma; assay: Anticoagulant activity in mouse plasma assessed as ratio of prothrombin time in drug to untreated control at 30 mg/kg, po; format: functional
How it was run: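 Male ICR mice (30-35 g), fasted >12 h, dosed orally at 30 mg/kg as suspension in 0.5% methylcellulose; vehicle controls. Citrated aortic blood drawn 1 h post-dose under pentobarbital anaesthesia, spun 1000g 10 min to platelet-poor plasma. PT on 50 µL plasma preincubated 4 min at 37 °C, started with thromboplastin; clotting time expressed relative to control group (n = 3).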

[5] = molecular target: CYP3A4 (Homo sapiens, UniProt P08684); assay: Inhibition of CYP3A4 expressed in human B-lymphoblastoid cells at 10 uM; format: ADME, cell-based
Chain of CYP3A4 (P08684 whole entry): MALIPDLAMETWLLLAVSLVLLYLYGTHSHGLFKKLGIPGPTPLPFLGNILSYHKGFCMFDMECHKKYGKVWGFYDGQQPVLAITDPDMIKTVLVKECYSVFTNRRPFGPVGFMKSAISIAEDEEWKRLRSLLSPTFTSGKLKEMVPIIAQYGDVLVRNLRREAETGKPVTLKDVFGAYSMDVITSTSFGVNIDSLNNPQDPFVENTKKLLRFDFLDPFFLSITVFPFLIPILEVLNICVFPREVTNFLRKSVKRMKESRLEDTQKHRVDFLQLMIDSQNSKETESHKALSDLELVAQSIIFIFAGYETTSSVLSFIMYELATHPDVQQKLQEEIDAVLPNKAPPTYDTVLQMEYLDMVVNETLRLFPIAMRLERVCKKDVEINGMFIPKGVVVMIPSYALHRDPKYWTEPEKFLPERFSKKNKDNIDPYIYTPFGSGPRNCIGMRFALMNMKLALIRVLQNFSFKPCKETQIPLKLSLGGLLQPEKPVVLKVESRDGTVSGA
How it was run: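 Recombinant CYP3A4 (10 nM, from CYP3A4-expressing human B-lymphoblastoid cells) incubated with 100 µM testosterone and 10 µM test compound for 30 min at 37 °C; 6β-hydroxytestosterone formation quantified by HPLC-UV.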

[6] = Basicity, pKa by titration method; format: physicochemical
[7] = physchem; details: buffer, pH 7.4

Chain of Coagulation factor X (P00742 41-179 limits assumed): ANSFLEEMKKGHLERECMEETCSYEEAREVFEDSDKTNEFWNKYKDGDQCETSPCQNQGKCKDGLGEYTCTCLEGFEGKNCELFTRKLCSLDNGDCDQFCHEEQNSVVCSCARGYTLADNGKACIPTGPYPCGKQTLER
Chain of Coagulation factor X (P00742 235-488 limits assumed): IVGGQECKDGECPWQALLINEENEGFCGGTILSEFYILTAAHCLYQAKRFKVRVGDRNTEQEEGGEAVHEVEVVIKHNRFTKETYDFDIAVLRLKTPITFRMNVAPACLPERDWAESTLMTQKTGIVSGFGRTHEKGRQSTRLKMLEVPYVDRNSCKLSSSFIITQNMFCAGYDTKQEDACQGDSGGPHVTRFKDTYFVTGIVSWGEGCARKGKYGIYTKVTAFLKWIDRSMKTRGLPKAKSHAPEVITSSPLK

| SMILES | IC50 [1] | inhibition at 10 µM [5] | pKa [6] | logD [7] | Activity [2] | Activity [3] | Ratio [4] |
| --- | --- | --- | --- | --- | --- | --- | --- |
| Cn1ccnc1C1CCN(C(=O)CCS(=O)(=O)c2ccc3cc(Cl)ccc3c2)CC1 | 0.056 µM | – | – | – | 2.1 µM | – | – |
| Cc1nccn1CCCC1CCN(C(=O)CCS(=O)(=O)c2ccc3cc(Cl)ccc3c2)CC1 | 0.46 µM | – | – | – | >10 µM | – | – |
| CCCc1nccn1C1CCN(C(=O)CCS(=O)(=O)c2ccc3cc(Cl)ccc3c2)CC1 | 0.23 µM | – | – | – | 2 µM | – | – |
| O=C(CCS(=O)(=O)c1ccc2cc(Cl)ccc2c1)N1CCC(c2ncc[nH]2)CC1 | 1.6 µM | – | – | – | >10 µM | – | – |
| Cc1ncc2n1C(=O)N(N1CCN(C(=O)CCS(=O)(=O)c3ccc4cc(Cl)ccc4c3)CC1)C2 | 0.0069 µM | 38% | 5 | 2.1 | 0.61 µM | 0.9 µM | 2.8 |

Second part, led by results:

| IC50 [1] | inhibition at 10 µM [5] | pKa [6] | logD [7] | SMILES | Activity [2] | Activity [3] | Ratio [4] |
| --- | --- | --- | --- | --- | --- | --- | --- |
| 0.0097 µM | – | – | – | O=C(CCS(=O)(=O)c1ccc2cc(Cl)ccc2c1)N1CCN(c2cccc3nc(CO)cn23)CC1 | – | – | – |
| 1.4 µM | – | – | – | O=C(CCS(=O)(=O)c1ccc2cc(Cl)ccc2c1)N1CCC(n2ccnc2)CC1 | 7 µM | – | – |
| 0.17 µM | 34% | – | – | Cc1nccn1C1CCN(C(=O)CCS(=O)(=O)c2ccc3cc(Cl)ccc3c2)CC1 | 0.99 µM | 3.3 µM | 1.1 |
| 0.12 µM | – | 7.9 | 2 | Cc1ncc(C2CCN(C(=O)CCS(=O)(=O)c3ccc4cc(Cl)ccc4c3)CC2)[nH]1 | 2.5 µM | – | – |
| – | 25% | 8.2 | – | Cc1ncc(C2CCN(C(=O)CCS(=O)(=O)c3ccc4cc(Cl)ccc4c3)CC2)n1C | 0.56 µM | 3.4 µM | – |
| 0.16 µM | – | – | – | CCc1nccn1C1CCN(C(=O)CCS(=O)(=O)c2ccc3cc(Cl)ccc3c2)CC1 | 1 µM | – | – |
